Series [1] concerns the target T1, Histone-lysine N-methyltransferase, H3 lysine-79 specific (Homo sapiens, UniProt Q8TEK3). Kind of series: Inhibition of DOT1L (2 to 416 residues) (unknown origin) using biotinylated nucleosomes as substrate preincubated for 30 mins followed by substrate addition in presence of [3H-Me]SAM by scintillation proximity assay.
The target in series [2] is T1, Histone-lysine N-methyltransferase, H3 lysine-79 specific. Description: Inhibition of DOT1L in human HeLa cells assessed as reduction in H3K79me2 level after 72 hrs by ELISA. Format: cell-based. (In general: In an ELISA, binding on a coated surface is turned into a signal by an enzyme label.)
Series [3] has the same target. Description: Inhibition of DOT1L in human MOLM13 cells assessed as suppression of HoxA9 gene after 72 hrs by luciferase reporter gene assay. Format: cell-based.
For a further series, the system named is MV4-11. Kind of series: Antiproliferative activity against human MV4-11 cells harboring MLL-AF4 treated for 6 hrs measured after 8 days by Celltiter-Glo reagent based assay. Format: functional, cell-based. (In general: In ATP-based viability assays light output follows the ATP content of the culture.)
Series [4] can be described thus: Permeability of compound by HDM-PAMPA assay. Format: ADME. A general note: PAMPA measures passive passage across an artificial lipid membrane.
Series [5] can be described thus: Clearance in Sprague-Dawley rat at 1 mg/kg, iv administered as bolus dose measured up to 48 hrs by LC-MS/MS analysis. The note with it: in vivo. Format: ADME, organism-based. In a few lines:
(§1)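 Male Sprague Dawley rats received a single intravenous bolus at 1 mg/kg. Total blood concentrations were followed over time. Clearance, volume of distribution, half-life and AUC0-inf were derived from the blood profile.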

A short description of series [6]: Volume of distribution in Sprague-Dawley rat at 1 mg/kg, iv administered as bolus dose measured up to 48 hrs by LC-MS/MS analysis. Format: ADME, organism-based. The settings on record: in vivo. The method, boiled down:
as §1

The nature of series [7]: Half life in Sprague-Dawley rat at 1 mg/kg, iv administered as bolus dose by LC-MS/MS analysis. Format: ADME, organism-based. The note with it: in vivo. The method, boiled down: as §1
The nature of series [8]: AUC (0 to infinity) in Sprague-Dawley rat at 1 mg/kg, iv administered as bolus dose by LC-MS/MS analysis. Format: ADME, organism-based. Set-up: dose 1 mg/kg, route intravenous, time infinity. The settings on record: in vivo. In a few lines: as §1
Series [9] can be described thus: AUC (0 to infinity) in Sprague-Dawley rat at 15 mg/kg, po administered via gastric intubation by LC-MS/MS analysis. Format: ADME, organism-based. Set-up: dose 15 mg/kg, route oral, time infinity. The settings on record: in vivo. The method, boiled down:
(§2)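 Oral dosing was given to male Sprague Dawley rats as a suspension at 15 mg/kg. Total blood concentrations were sampled over time to give Cmax, Tmax and AUC0-inf. Oral bioavailability was calculated at this dose.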

The nature of series [10]: Cmax in Sprague-Dawley rat at 15 mg/kg, po administered via gastric intubation measured up to 48 hrs by LC-MS/MS analysis. Format: ADME, organism-based. Details: dose 15 mg/kg, route oral; call rule not given here. The note with it: in vivo. In a few lines:
as §2

A short description of series [11]: Oral bioavailability in Sprague-Dawley rat at 15 mg/kg administered via gastric intubation measured up to 48 hrs by LC-MS/MS analysis. Format: ADME, organism-based. The note with it: in vivo. The method, boiled down:
as §2

The nature of series [12]: Drug level in Sprague-Dawley rat blood at 15 mg/kg, po administered via gastric intubation up to 24 hrs by LC-MS/MS analysis. Format: ADME, organism-based. The settings on record: in vivo. In a few lines: as §2
Series [13] is described as follows: Tmax in Sprague-Dawley rat at 15 mg/kg, po administered via gastric intubation by LC-MS/MS analysis. The settings on record: in vivo. Format: ADME, organism-based. In a few lines:
as §2

The source of these data is ChEMBL document CHEMBL4477274, “Discovery of Novel Dot1L Inhibitors through a Structure-Based Fragmentation Approach” (ACS Med Chem Lett, 2016).

What is called IC50 is the concentration that inhibits the measured activity by half. By Ki is commonly meant a measure of affinity in units of concentration, obtained from inhibition or displacement. By clearance is commonly meant a measure of how efficiently the substance is removed, as volume per time. A word on the Vd: it is a proportionality between amount in the body and measured concentration, not a real space. Low values mean confinement near the circulation, high ones extensive tissue distribution. The term half-life denotes how long it takes for the measured level to halve. By AUC(0-inf) is commonly meant the area under the concentration-time curve extrapolated to infinity. The Cmax is the maximum level reached in the sampled fluid or tissue. In general, bioavailability refers to the share of a dose that reaches the circulation, judged against a reference dose that is usually intravenous. Low readings indicate little systemic uptake, high ones much systemic uptake. For orientation: Tmax means the time at which the peak concentration occurs.

T1 sequence (Q8TEK3 whole entry, the tested form may be a part): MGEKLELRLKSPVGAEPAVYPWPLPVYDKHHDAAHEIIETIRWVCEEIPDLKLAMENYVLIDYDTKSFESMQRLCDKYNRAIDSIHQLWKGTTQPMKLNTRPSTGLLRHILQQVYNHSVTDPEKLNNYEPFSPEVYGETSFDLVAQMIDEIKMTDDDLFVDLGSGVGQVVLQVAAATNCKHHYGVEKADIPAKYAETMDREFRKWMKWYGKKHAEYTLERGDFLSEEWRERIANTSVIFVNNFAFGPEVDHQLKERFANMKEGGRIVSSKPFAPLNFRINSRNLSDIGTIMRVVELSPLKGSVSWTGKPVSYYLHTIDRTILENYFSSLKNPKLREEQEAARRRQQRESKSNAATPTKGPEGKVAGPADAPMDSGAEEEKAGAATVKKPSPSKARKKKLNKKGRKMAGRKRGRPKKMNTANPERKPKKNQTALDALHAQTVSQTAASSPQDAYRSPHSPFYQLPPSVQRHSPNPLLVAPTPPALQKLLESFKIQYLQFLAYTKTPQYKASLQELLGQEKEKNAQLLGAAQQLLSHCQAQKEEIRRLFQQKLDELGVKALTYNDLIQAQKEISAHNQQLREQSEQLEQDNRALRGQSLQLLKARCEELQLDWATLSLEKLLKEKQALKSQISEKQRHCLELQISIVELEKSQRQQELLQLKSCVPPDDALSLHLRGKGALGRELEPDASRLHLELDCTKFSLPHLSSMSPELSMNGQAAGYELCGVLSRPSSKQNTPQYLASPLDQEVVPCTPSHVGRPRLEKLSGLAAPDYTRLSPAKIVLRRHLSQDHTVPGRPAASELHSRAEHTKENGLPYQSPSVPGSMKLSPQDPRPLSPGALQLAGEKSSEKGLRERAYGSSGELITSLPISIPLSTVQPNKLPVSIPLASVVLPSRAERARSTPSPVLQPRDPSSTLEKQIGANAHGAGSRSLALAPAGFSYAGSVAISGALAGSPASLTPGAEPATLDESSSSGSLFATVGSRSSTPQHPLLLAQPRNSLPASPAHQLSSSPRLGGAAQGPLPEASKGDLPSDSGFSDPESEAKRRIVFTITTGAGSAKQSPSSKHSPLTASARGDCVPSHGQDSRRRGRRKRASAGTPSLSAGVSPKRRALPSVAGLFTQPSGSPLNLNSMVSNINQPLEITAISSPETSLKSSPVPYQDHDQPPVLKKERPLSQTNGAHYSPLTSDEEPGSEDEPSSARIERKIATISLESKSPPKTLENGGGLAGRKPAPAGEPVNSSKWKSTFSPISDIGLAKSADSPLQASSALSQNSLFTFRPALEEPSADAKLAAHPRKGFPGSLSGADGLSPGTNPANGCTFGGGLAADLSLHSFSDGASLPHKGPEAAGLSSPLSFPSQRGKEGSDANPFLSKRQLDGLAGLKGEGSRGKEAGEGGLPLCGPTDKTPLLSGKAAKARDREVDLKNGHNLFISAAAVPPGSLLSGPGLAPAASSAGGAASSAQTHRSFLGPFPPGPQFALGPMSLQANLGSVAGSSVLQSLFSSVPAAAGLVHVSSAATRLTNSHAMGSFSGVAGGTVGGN

As for `CNc1ccnc(Nc2ccc3sc(Cl)c(-c4cc(-c5c(C)ncn(C)c5=O)cnc4Cl)c3c2)n1`, the 50% inhibitory concentration (IC50) came out at 1.4 nM in [1], 23 nM in series [2], 384 nM in series [3] and 85 nM in the series on MV4-11. The Ki in series [1] was 0.36 nM. Further, in series [4], the permeability entry is listed as “Permeable”. The compound also registered a clearance in series [5] of 84 mL/min/kg. The Vd in series [6] was found to be 10 L/kg. The half-life in series [7] is 1.7 h. The area under the curve AUC(0-inf) turned out to be 0.396 µM·h in series [8] and 2.37 µM·h in series [9]. This compound also showed a Cmax in [10] of 225 nM. The bioavailability in series [11] was 40%. Also, the Drug uptake entry in series [12] is reported as “Active”. Besides, in [13], the time of peak concentration (Tmax) was found to be 3.5 h.
As for `Cc1cc2ccc(NC3=NC(=O)CN3)cc2n1-c1cccnc1Cl`, in series [1], the IC50 worked out at 4100 nM.
On the same count and under the same terms, the figure for `Cc1cc2ccc(Nc3nc(=O)cc[nH]3)cc2n1-c1cccnc1Cl` is 1100 nM.
Same read-out and setting: with `CNc1ccnc(Nc2ccc3cc(C)n(-c4cc(-c5c(C)ccn(C)c5=O)cnc4Cl)c3c2)n1` the figure was 10 nM.
With `Cc1cc2ccc(Nc3cccnn3)cc2n1-c1cccnc1Cl`, the IC50 in series [1] stood at 28000 nM.
The same measure, in the same setting: the figure for `CNc1ccnc(Nc2ccc3cc(C)n(-c4cccnc4Cl)c3c2)n1` is 280 nM; for `Cc1cc2ccc(Nc3nccc(N)n3)cc2n1-c1cccnc1Cl` it is 4300 nM.
Still for that read-out and setting: with `CNc1ccnc(Nc2ccc3cc(C)n(-c4ccccc4Oc4ccccc4)c3c2)n1` the figure was 150 nM; with `O=C(Cn1nnc(COc2ccccc2Cl)n1)NNC(=O)Nc1ccc(Cl)cc1`, 14000 nM.
As for `O=C(Cn1nnnc1-c1ccccc1Cl)NNC(=O)Nc1ccc2ccn(-c3ccccc3Cl)c2c1`, the IC50 in series [1] worked out at 20 nM. In series [4], the permeability entry was “Impermeable”.
Take `O=C(Cn1nnnc1COc1ccccc1Cl)NNC(=O)Nc1ccc(Cl)cc1`: the concentration for half-maximal inhibition (IC50) in [1] came to 4400 nM.
With `CNc1ccnc(Nc2ccc3cc(C)n(-c4ccccc4Oc4cnc5c(c4)ncn5C)c3c2)n1`, the IC50 in [1] is 0.4 nM; in series [2], 16 nM; in series [3], 340 nM; with MV4-11 it was 128 nM. The Ki in series [1] amounted to 0.08 nM.
For the compound `CCNC(=O)Nc1ccc2ccn(-c3ccccc3Cl)c2c1`, in series [1], the IC50 came out at 40000 nM.
